CHOP inh – blocks CHOP induction under ER stress; AID 2732; CHO-K1 CHOP-promoter luciferase, tunicamycin-induced, 15-18 h; inhibition, % at 10 µM; actives 3.8% (n = 220,000);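 active means compounds that reduced the stress-induced luciferase reporter signal by more than about 70% of percent inhibition, limit read from the data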;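 further: 0% = tunicamycin plus vehicle and 100% = wells without tunicamycin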
Lmaj promast – Leishmania major promastigote growth inhibition; Leishmania major promastigotes, resazurin fluorescence viability; inhibition, % at 10 µM; actives 9% (n = 200,000); AID 1063; in the data active means inhibition above about 50%;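 further: promastigotes grown with compound for 44 hours at 28 °C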
UPR CHOP act – activators of apoptotic arm of unfolded protein response (CHOP) | CHO-CHOP luciferase reporter, UPR activation, luminescence; percent of tunicamycin response over DMSO baseline | actives 0.34% (n = 330,000) | activation, % at 10 µM;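 active means at 10 µM dose, activation of 40% or more, normalized to positive control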;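 further: 100% = tunicamycin at 10 µg/mL and 0% = DMSO alone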
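System: CHO-CHOP luciferase reporter cell line; amount: 500 cells/well; buffer or medium: F12 medium containing 10% fetal bovine serum; incubation: 6 h compound exposure at 37 °C after overnight seeding; measured by: luciferase luminescence after 10 min with Steady-Glo reagent; evaluation: % reporter activation, DMSO baseline versus tunicamycin full activation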
T cruzi repl – T. cruzi replication inhibition; T. cruzi beta-gal in NIH3T3, luminescence, 90 h; actives 1.4% (n = 300,000); inhibition, % (no concentration beside the values);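 active means mean inhibition across valid replicates above about 55%, limit read from the data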;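 further: signal also drops with host cell toxicity which is not excluded here; 0% = plate median of DMSO wells and 100% = zero luminescence signal; higher percent means less beta-gal luminescence so fewer parasites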
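Material: NIH/3T3 host cells with β-galactosidase reporter T. cruzi; Input: 5,000 host fibroblasts per well; Medium: DMEM, 2% fetal bovine serum; Compound: 50 nL DMSO compound solution per well; Schedule: 3 h host attachment, then at least 90 h co-culture; Detection: luminescent β-galactosidase signal after 60 min lysis.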
UPR XBP1 act – adaptive UPR (XBP1) activation | CHO-XBP1 luciferase reporter, IRE1-XBP1 UPR activation, luminescence; percent of tunicamycin response, DMSO as zero | activation, % at 20 µM | actives 0.33% (n = 330,000) | AID 463104;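 active means versus positive control, 20 µM dose yields 30% or more activation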;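 further: 100% = tunicamycin at 10 µg/mL and 0% = DMSO only wells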
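Signal: luciferase luminescence; Assay system: CHO-XBP1 luciferase reporter cells; Amount: one thousand reporter cells per well; Dosing: 20 µM single concentration, DMSO 1%; Benchmarks: high control tunicamycin 10 µg/mL final, low control DMSO vehicle only; Schedule: 6 h compound exposure at 37 °C, 5% CO2; Evaluation: percent activation relative to tunicamycin reference.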
Dynein cargo inh – dynein cargo transport inhibition; 3617.4 mouse cells, GR-EGFP nuclear translocation imaging; test concentration mostly 20 µM; stimulated with dexamethasone, 1 µM; active compounds read low; z-score, hits read low; actives 0.47% (n = 220,000); AID 1381;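 active means plate z-score of nuclear minus cytoplasmic receptor signal below a set negative limit, without overly bright fluorescence or cell loss, cut at about -3.5 in these data, passing the limit was not always enough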;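 further: z-score of nuclear minus cytoplasmic ring GR-EGFP intensity difference per well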
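Buffer or medium: tet-free, stripped-serum medium; reagent: dexamethasone at 1.0 µM final, 30 min; incubation: 48 h induction, 1 h compound, 30 min dex at 37 °C; measured by: formaldehyde fixation, Hoechst nuclear stain, 10x automated fluorescence imaging; read-out: nuclear-to-cytoplasmic GR-EGFP distribution per well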
An asterisk follows results filed as active. This excerpt belongs to a sample that is enriched for hits.

`O=C(/C=C/c1ccc2ccccc2n1)N1CCN(S(=O)(=O)c2ccccc2F)CC1` gave CHOP inh 70*, UPR CHOP act 1, T cruzi repl 3, UPR XBP1 act -4 and Dynein cargo inh -1.5.
Screening C=CCc1cc(OC)ccc1OCCN(C)Cc1ccccc1 returned CHOP inh 40, Lmaj promast 14, UPR CHOP act 0, T cruzi repl 45, UPR XBP1 act -4 and Dynein cargo inh 3.1.
For CS(=O)(=O)N(CC(=O)N1CCC(C(N)=O)CC1)Cc1ccc(Cl)c(Cl)c1 the results were UPR CHOP act 0, T cruzi repl -12 and UPR XBP1 act -5.
For O=C1N(c2ccccc2)C[C@@H]2C[C@@H](c3cc4ccccc4o3)N3CCC[C@@]123 the results were CHOP inh 103*, Lmaj promast 19, UPR CHOP act -5, T cruzi repl 56*, UPR XBP1 act -3 and Dynein cargo inh -0.5.
For CCCC(=O)N1CCN(c2ccc(NC(=O)c3ccc(OCC)c([N+](=O)[O-])c3)cc2)CC1 the results were CHOP inh 1, Lmaj promast -4, UPR CHOP act -1, T cruzi repl 8, UPR XBP1 act -2 and Dynein cargo inh 0.77.
O=S(=O)(c1ccc(Br)s1)N1CCN(CCc2ccccc2)CC1 was read as UPR CHOP act 0 and UPR XBP1 act -2.
Screening COc1ccc(CCC(=O)N2CCN(C3CCCCC3)CC2)cc1 returned CHOP inh -11, Lmaj promast 56*, UPR CHOP act -2, T cruzi repl 62*, UPR XBP1 act 1 and Dynein cargo inh -0.23.
Screening CCCN(CCC)S(=O)(=O)c1ccc(NC(=O)Cc2cccs2)cc1 returned CHOP inh 61, Lmaj promast 37, UPR CHOP act -1, T cruzi repl 2, UPR XBP1 act -2 and Dynein cargo inh 1.7.
`COc1ccc(N2CCN(C(=O)CC(NC(N)=O)c3cccc(Oc4ccccc4)c3)CC2)cc1` (stereo not drawn) gave CHOP inh 52, Lmaj promast 100*, UPR CHOP act 1, T cruzi repl 3, UPR XBP1 act 0 and Dynein cargo inh -0.72.
`Cc1ccc(C)n1-n1cnc2sc(-c3ccccc3)cc2c1=O` gave CHOP inh 79*, Lmaj promast -3, UPR CHOP act 1, T cruzi repl 6, UPR XBP1 act -2 and Dynein cargo inh -0.91.
`Cc1ccccc1NC(=S)NC1CCN(Cc2ccccc2)CC1` gave CHOP inh 6, Lmaj promast 94*, UPR CHOP act 1, T cruzi repl -3, UPR XBP1 act -4 and Dynein cargo inh -0.17.
O=C(c1ccc(-c2ccccc2)cc1)C1CCCN(Cc2ccncc2)C1 (stereo not drawn) was read as CHOP inh 40, Lmaj promast 93*, UPR CHOP act 4, T cruzi repl 55*, UPR XBP1 act 0 and Dynein cargo inh -0.89.
For Cc1nn(Cc2ccccc2)c(C)c1NC(=O)CSc1nc2c(c(C(F)(F)F)n1)CCc1ccccc1-2 the results were CHOP inh 32, Lmaj promast 68*, UPR CHOP act -1, T cruzi repl 38, UPR XBP1 act -1 and Dynein cargo inh 0.52.
Screening Clc1ccc(OCc2nc(-c3ccccn3)no2)c(Br)c1 returned CHOP inh 72*, Lmaj promast -9, UPR CHOP act -3, T cruzi repl 0, UPR XBP1 act -5 and Dynein cargo inh -0.83.
Screening CC(=O)NC(c1ccc([N+](=O)[O-])cc1)c1c(O)ccc2ccccc12 (stereo not drawn) returned CHOP inh -18, Lmaj promast 49, UPR CHOP act 0, T cruzi repl -14, UPR XBP1 act 0 and Dynein cargo inh -0.091.
CCOC(=O)c1c(C)nc2sc(C(N)=O)c(N)c2c1-c1ccc(OC)cc1 was read as CHOP inh 14, Lmaj promast 94*, UPR CHOP act -3, T cruzi repl 21, UPR XBP1 act -6 and Dynein cargo inh 0.56.
CCOC(=O)C(=CNc1ccc(Cl)cn1)C(=O)OCC was read as CHOP inh 12, UPR CHOP act 2, T cruzi repl 4, UPR XBP1 act 2 and Dynein cargo inh -0.93.
Screening COc1ccc(-c2nc(NC(=O)c3ccc(OCC(=O)N4CCOCC4)c(OC)c3)sc2C)cc1 returned CHOP inh -7, Lmaj promast 61*, UPR CHOP act 2, T cruzi repl 13, UPR XBP1 act -2 and Dynein cargo inh 0.84.
`c1ccc(-n2ncc3c(NCCN4CCCCC4)ncnc32)cc1` gave CHOP inh 5, Lmaj promast 98*, UPR CHOP act 6, T cruzi repl -1, UPR XBP1 act -2 and Dynein cargo inh -0.94.
CN1CCN(C2=C(Cl)C(=O)N(CCc3ccccc3)C2=O)CC1 was read as CHOP inh -1, Lmaj promast 93*, UPR CHOP act 2, T cruzi repl 14, UPR XBP1 act 0 and Dynein cargo inh -1.
Screening CN(CC(=O)Nc1ccccc1Br)C(=O)c1cc2c(s1)CCCCC2 returned UPR CHOP act 5, T cruzi repl -10 and UPR XBP1 act 0.
Screening Cc1ccc(C(CNC(=O)c2ccc(Br)o2)N2CCN(C)CC2)cc1 (stereo not drawn) returned UPR CHOP act -1, T cruzi repl 10 and UPR XBP1 act -4.
CN(CC(=O)Nc1ccccc1-c1ccccc1)Cc1ccccc1Cl was read as CHOP inh 65, Lmaj promast 20, UPR CHOP act -1, T cruzi repl 37, UPR XBP1 act -3 and Dynein cargo inh -0.38.
`CN1CCC(Oc2ccccc2Sc2ccccc2)CC1` gave CHOP inh 41, Lmaj promast 100*, UPR CHOP act 2, T cruzi repl 27, UPR XBP1 act 2 and Dynein cargo inh -0.47.
COc1cc(C2C(C(=O)c3cc4ccccc4o3)=C(O)C(=O)N2CCN2CCOCC2)ccc1OCCC(C)C (stereo not drawn) was read as UPR CHOP act -1, T cruzi repl 6 and UPR XBP1 act -5.
Screening CCc1ccc(C(=O)NN(C(=O)c2ccc(CC)cc2)C(C)(C)C)cc1 returned CHOP inh 32, Lmaj promast 98*, UPR CHOP act -1, T cruzi repl 12, UPR XBP1 act -2 and Dynein cargo inh 0.031.
Screening CCOc1ccc(NC(=O)CN2CCN(CC(=O)Nc3ccccc3OC)CC2)cc1 returned UPR CHOP act 2, T cruzi repl 6 and UPR XBP1 act 2.
Screening Nc1c(C(=O)CSc2nc3ccccc3o2)c(=O)[nH]c(=O)n1C1CC1 returned UPR CHOP act 2 and UPR XBP1 act 3.
Screening CC1CC(C)CN(CCCCOc2ccc([N+](=O)[O-])cc2)C1 (stereo not drawn) returned CHOP inh 3, Lmaj promast 95*, UPR CHOP act 3, T cruzi repl 42, UPR XBP1 act -3 and Dynein cargo inh -0.27.
CN(C(=O)Cc1c(C(=O)O)n(C)c2ccccc12)c1ccc(F)cc1 was read as CHOP inh -2, Lmaj promast -7, UPR CHOP act 0, T cruzi repl -19, UPR XBP1 act -3 and Dynein cargo inh 0.093.

Screening data deposited in PubChem by several laboratories.
